Test results from PMC3295204 (Journal of Medicinal Chemistry, 2012).

Experiments:
[1] = tested on: PC-3 cells; test: Cell viability; format: cell-based, human; settings: PC-3, 50 μM, 24 h
[2] = Cell viability; format: cell-based, human; settings: human, PC-3 cells (androgen-independent prostate cancer cell line)
[3] = target: T1, progesterone receptor (PR) (Homo sapiens, UniProt P06401); test: TR-FRET SRC1-4 coactivator displacement from progesterone-PR complex; format: biochemical; settings: AR vs PR
T1 sequence (P06401 679-933 limits assumed): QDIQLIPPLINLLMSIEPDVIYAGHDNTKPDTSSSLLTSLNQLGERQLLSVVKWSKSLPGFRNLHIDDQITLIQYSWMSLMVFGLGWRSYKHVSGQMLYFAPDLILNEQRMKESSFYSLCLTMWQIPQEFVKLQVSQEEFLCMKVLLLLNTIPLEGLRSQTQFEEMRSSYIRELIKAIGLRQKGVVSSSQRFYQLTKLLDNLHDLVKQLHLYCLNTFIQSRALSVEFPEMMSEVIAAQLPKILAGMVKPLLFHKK
Summary of the method: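 TR-FRET coactivator-recruitment assay with LBD and Tb anti-GST antibody. Agonist was set at its EC80 from a prior agonist-mode run: DHT for AR-LBD (test compound 100 μM–45 nM), progesterone for PR (100–1 μM). Buffer had 1% DMSO, 5 mM DTT and 0.01% Triton X-100; incubation was 2–4 h at RT in the dark. […] Two experiments in triplicate.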

[4] = Cell viability; format: cell-based; settings: human, LNCaP cells (androgen-dependent prostate cancer cell line)
[5] = Cell viability; format: cell-based; settings: human, PWR-1E cells (normal prostatic epithelia cell line)
[6] = tested on: LNCaP cells; test: Hormone-dependent cell proliferation in androgen-deprived LNCaP cells; format: cell-based, human
Summary of the method: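 LNCaP cells were androgen-deprived for 48 h in phenol red-free RPMI with 10% charcoal-stripped FBS. They were seeded at 2 × 10^4 cells/mL in triplicate and treated with test compound ± 0.1 nM DHT (0.1% DMSO final), with a vehicle control. Media and treatments were renewed every second day after two PBS washes. Proliferation was read by AlamarBlue at 5 days. Two independent experiments, SEM n = 6.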

[7] = tested on: PSA secretion (AR signaling) in LNCaP cells; test: Secreted PSA ELISA in LNCaP cells; format: cell-based, human
Summary of the method: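 Media were renewed every second day, and supernatants collected at day 5 for human PSA sandwich ELISA: sample 2 h at RT, HRP-conjugate antibody 2 h at RT, TMB 30 min, then 2 N H2SO4 stop. OD 450 minus 540 nm was interpolated from a standard curve. Two experiments, SEM n = 4.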

Row | binding selectivity for AR over PR [3] | SMILES | cell viability [1] | viability at 24 h, 50 µM [2] | viability at 24 h, 50 µM [4] | viability at 24 h, 50 µM [5] | tolerability in LNCaP cells ([6]; 5 days of treatment at 10 and 20 μM) | effect on DHT-treated cell count ([6]; 5 days, 10 and 20 μM, 0.1 nM DHT) | effect on CPA partial agonist activity (secreted PSA) ([7]; 10 μM, androgen-deprived LNCaP) | effect on DHT-induced PSA secretion ([7]; LNCaP, ELISA) | agonist activity (PSA without hormone stimulation) ([7]; androgen-deprived LNCaP, tested concentrations)
1 | – | CC(=O)O[C@]1(C(C)=O)CC[C@H]2[C@@H]3C=C(Cl)C4=CC(=O)[C@@H]5C[C@@H]5[C@]4(C)[C@H]3CC[C@@]21C [CPA, cyproterone acetate, reference compound] | minor effect | – | – | – | – | – | – | – | –
2 | approximately 2 fold | O=C(N/N=C/c1cc(Br)ccc1O)c1cc2ccccc2cc1O [Compound 4] | – | 50 to 60% | 50 to 60% | 50 to 60% | – | – | – | – | –
3 | comparable affinity | COc1cc(/C=N/NC(=O)c2cc3c(ccc4ccccc43)o2)cc(OC)c1O [Compound 5] | – | – | – | – | well-tolerated | specific reduction in DHT-treated cell count | antagonize CPA partial agonist activity | reduce DHT-induced PSA secretion in a dose–response fashion | no detectable agonist or partial agonist activity
